In ChEMBL document CHEMBL1154775, “Discovery of dermorphin-based affinity labels with subnanomolar affinity for mu opioid receptors” (J Med Chem, 2009):
The source made the active and inactive calls. The rule behind the calls is not given here. Numbered stars: 1 amine (or outer) side, 2 acyl side, 3 side chain; on linkers, the order of the positions; unused ones are H or OH. Square brackets hold non-standard residues; d marks the D form. Peptide text beside a SMILES is read from it. X6 = O=C(CBr)N(CCCC[C@@H](N[*:1])C(=O)[*:2])C(=O)CBr; X1 = O=C(CBr)N(CCC[C@@H](N[*:1])C(=O)[*:2])C(=O)CBr; X7 = CC(=O)N(CCCC[C@@H](N[*:1])C(=O)[*:2])C(C)=O; X8 = CC(=O)N(CCC[C@@H](N[*:1])C(=O)[*:2])C(C)=O; X5 = O=C([C@@H](CCCCN(N=C=S)N=C=S)N[*:1])[*:2]; X4 = O=C([C@@H](CCCN(N=C=S)N=C=S)N[*:1])[*:2]

Experiments:
[1] = Ratio of dermorphin selectivity for mu opioid receptor over delta opioid receptor to compound selectivity for mu opioid receptor over delta opioid receptor
Mu-type opioid receptor [2] = molecular target: T1, Mu-type opioid receptor (Homo sapiens, UniProt P35372); test: Displacement of [3H]DAMGO from mu opioid receptor expressed in CHO cells after 90 mins by scintillation counting relative to dermorphin; type: cell-based
T1 sequence (P35372 whole entry): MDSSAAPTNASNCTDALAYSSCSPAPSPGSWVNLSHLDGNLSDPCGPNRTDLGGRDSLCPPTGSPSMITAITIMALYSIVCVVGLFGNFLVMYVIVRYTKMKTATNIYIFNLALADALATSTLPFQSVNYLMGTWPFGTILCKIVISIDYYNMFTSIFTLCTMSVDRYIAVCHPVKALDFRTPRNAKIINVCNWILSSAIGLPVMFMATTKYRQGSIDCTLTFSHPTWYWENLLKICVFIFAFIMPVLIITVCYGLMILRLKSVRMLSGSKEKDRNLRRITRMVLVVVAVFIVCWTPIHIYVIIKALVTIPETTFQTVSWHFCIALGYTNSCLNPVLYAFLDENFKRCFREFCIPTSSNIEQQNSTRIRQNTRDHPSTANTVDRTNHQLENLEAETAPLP

Mu-type opioid receptor [3] = molecular target: T1, Mu-type opioid receptor; test: Displacement of [3H]DAMGO from mu opioid receptor expressed in CHO cells after 90 mins by scintillation counting; type: cell-based
Procedure, shortened: (§1)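 Competitive radioligand binding on CHO cells stably expressing MOR or DOR. Radioligand was [3H]DAMGO for MOR and [3H]DPDPE for DOR. IC50 values were measured under standard conditions.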

[4] = molecular target: Delta-type opioid receptor (Homo sapiens, UniProt P41143); test: Displacement of [3H]DPDPE from delta opioid receptor expressed in CHO cells after 90 mins by scintillation counting; type: cell-based; procedure, shortened: as §1
Delta-type opioid receptor, sequence (P41143 whole entry): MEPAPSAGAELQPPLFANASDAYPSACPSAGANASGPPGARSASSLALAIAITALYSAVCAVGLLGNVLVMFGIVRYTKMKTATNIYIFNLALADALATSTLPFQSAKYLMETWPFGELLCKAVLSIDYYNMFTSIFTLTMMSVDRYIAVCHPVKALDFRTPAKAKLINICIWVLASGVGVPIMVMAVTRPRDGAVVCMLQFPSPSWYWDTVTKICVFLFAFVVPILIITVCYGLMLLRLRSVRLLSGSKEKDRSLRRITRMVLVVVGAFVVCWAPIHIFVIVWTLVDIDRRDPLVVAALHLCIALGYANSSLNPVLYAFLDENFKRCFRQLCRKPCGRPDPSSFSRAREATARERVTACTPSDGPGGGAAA

[5] = Selectivity ratio of IC50 for delta opioid receptor to IC50 for mu opioid receptor
Procedure, shortened: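 MOR selectivity was calculated as the ratio of DOR IC50 to MOR IC50. Both IC50s came from CHO-cell binding, with [3H]DPDPE as the DOR radioligand and [3H]DAMGO as the MOR radioligand. Ratios depend on the radioligand concentration used.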

[6] = molecular target: Mu-type opioid receptor (Cavia porcellus) (UniProt P97266); test: Ratio of compound IC50 to beta-FNA IC50 for mu opioid receptor in guinea pig brain membrane; type: cell membranes
Mu-type opioid receptor (Cavia porcellus), sequence (P97266 whole entry): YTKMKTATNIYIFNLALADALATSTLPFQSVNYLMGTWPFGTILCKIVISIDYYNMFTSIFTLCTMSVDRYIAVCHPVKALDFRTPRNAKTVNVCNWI

Mu-type opioid receptor [7] = molecular target: T1, Mu-type opioid receptor; conditions: CHO; 0.43 nM
[8] = molecular target: Mu-type opioid receptor (Rattus norvegicus) (UniProt P33535); test: (§2) Inhibition of [3H]DAMGO binding to mu opioid receptor in rat brain membrane; type: cell membranes
Mu-type opioid receptor (Rattus norvegicus), sequence (P33535 whole entry): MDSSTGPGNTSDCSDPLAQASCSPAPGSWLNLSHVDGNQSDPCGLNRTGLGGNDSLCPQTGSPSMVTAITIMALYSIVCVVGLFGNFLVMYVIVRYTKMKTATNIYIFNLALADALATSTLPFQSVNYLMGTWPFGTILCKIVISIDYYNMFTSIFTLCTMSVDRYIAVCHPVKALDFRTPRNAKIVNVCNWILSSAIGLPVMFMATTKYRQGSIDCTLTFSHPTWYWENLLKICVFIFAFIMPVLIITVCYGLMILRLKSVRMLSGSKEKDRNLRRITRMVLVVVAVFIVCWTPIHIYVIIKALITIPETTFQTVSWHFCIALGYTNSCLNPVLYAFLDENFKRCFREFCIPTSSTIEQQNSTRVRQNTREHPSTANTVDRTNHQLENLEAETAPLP

Mu-type opioid receptor [9] = molecular target: Mu-type opioid receptor (Rattus norvegicus, UniProt P33535); test: as §2; type: cell membranes
Mu-type opioid receptor (Rattus norvegicus, UniProt P33535), sequence (P33535 whole entry): as above

Mu-type opioid receptor [10] = molecular target: Mu-type opioid receptor (Cavia porcellus, UniProt P97266); test: Displacement of beta-[3H]FNA from mu opioid receptor in guinea pig brain membrane; type: cell membranes
Mu-type opioid receptor (Cavia porcellus, UniProt P97266), sequence (P97266 whole entry): as the sequence (P97266 whole entry) above

Mu-type opioid receptor [11] = molecular target: T1, Mu-type opioid receptor; test: Inhibition of [3H]DAMGO binding to mu opioid receptor expressed in CHO cells at 0.4 nM after 90 mins by WRIB assay; type: cell-based
Procedure, shortened: (§3)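 Wash-resistant inhibition of binding in MOR-expressing CHO cell membranes. Membranes were incubated with peptide, either near its IC50 or at higher concentrations, then washed extensively to remove noncovalently bound ligand. Remaining [3H]DAMGO binding was then measured and expressed as % inhibition against untreated control. Acetylated reversible analogues were run alongside to verify that the wash was complete.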

Mu-type opioid receptor [12] = molecular target: T1, Mu-type opioid receptor; test: Inhibition of [3H]DAMGO binding to mu opioid receptor expressed in CHO cells after 90 mins by WRIB assay; type: cell-based; procedure, shortened: as §3
Mu-type opioid receptor [13] = molecular target: T1, Mu-type opioid receptor; test: Ratio of dermorphin IC50 to compound IC50 for mu opioid receptor expressed in CHO cells; type: cell-based
Mu-type opioid receptor [14] = molecular target: T1, Mu-type opioid receptor; test: Inhibition of [3H]DAMGO binding to mu opioid receptor expressed in CHO cells at 7 nM after 90 mins by WRIB assay; type: cell-based; procedure, shortened: as §3
Mu-type opioid receptor [15] = molecular target: T1, Mu-type opioid receptor; conditions: CHO; 0.11 nM
[16] = molecular target: Mu-type opioid receptor (Rattus norvegicus) (UniProt P33535); test: Inhibition of [3H]naloxone binding to mu opioid receptor in rat brain membrane; type: cell membranes

## N[C@@H](Cc1ccc(O)cc1)C(=O)N[C@H](CCCN(N=C=S)N=C=S)C(=O)N[C@@H](Cc1ccccc1)C(=O)NCC(=O)N[C@@H](Cc1ccc(O)cc1)C(=O)N1CCC[C@H]1C(=O)N[C@@H](CO)C(=O)O (H-Y[X4]FGYPS-OH)
[1]
  Ratio: 9
Mu-type opioid receptor [2]
  Activity: 0.89
Mu-type opioid receptor [3]
  IC50: 0.00081 µM
[4]
  IC50: 0.0238 µM
[5]
  Ratio IC50: 29
[6]
  Ratio IC50: 3
Mu-type opioid receptor [7]
  inhibition: 40%

## CC(C)C[C@@H](CSSc1ncccc1[N+](=O)[O-])NC(=O)[C@H](Cc1ccccc1)NC(=O)CNC(=O)C(C)NC(=O)[C@@H](N)Cc1ccc(O)cc1 (stereo in doubt)
[8]
  inhibition: Dose-dependent effect
Mu-type opioid receptor [9]
  IC50: 0.019 µM

## COC(=O)/C=C/C(=O)N[C@@H]1CC[C@@]2(O)[C@H]3Cc4ccc(O)c5c4[C@@]2(CCN3CC2CC2)[C@H]1O5
Mu-type opioid receptor [10]
  IC50: 0.0022 µM

## N[C@@H](Cc1ccc(O)cc1)C(=O)N[C@H](CCCCN(N=C=S)N=C=S)C(=O)N[C@@H](Cc1ccccc1)C(=O)NCC(=O)N[C@@H](Cc1ccc(O)cc1)C(=O)N1CCC[C@H]1C(=O)N[C@@H](CO)C(=O)O (H-Y[X5]FGYPS-OH)
Mu-type opioid receptor [2]
  Activity: 1.89
Mu-type opioid receptor [3]
  IC50: 0.00038 µM
[4]
  IC50: 0.0971 µM
[5]
  Ratio IC50: 255
Mu-type opioid receptor [11]
  inhibition: 31%
Mu-type opioid receptor [12]
  inhibition: Dose-dependent effect
Mu-type opioid receptor [13]
  Ratio IC50: 2

## CC(=O)N(CCCC[C@@H](NC(=O)[C@@H](N)Cc1ccc(O)cc1)C(=O)N[C@@H](Cc1ccccc1)C(=O)NCC(=O)N[C@@H](Cc1ccc(O)cc1)C(=O)N1CCC[C@H]1C(=O)N[C@@H](CO)C(=O)O)C(C)=O (H-Y[X7]FGYPS-OH)
Mu-type opioid receptor [2]
  Activity: 0.02
Mu-type opioid receptor [3]
  IC50: 0.0298 µM
[4]
  IC50: 0.436 µM
[5]
  Ratio IC50: 15

## N[C@@H](Cc1ccc(O)cc1)C(=O)N[C@H](CCCCN(C(=O)CBr)C(=O)CBr)C(=O)N[C@@H](Cc1ccccc1)C(=O)NCC(=O)N[C@@H](Cc1ccc(O)cc1)C(=O)N1CCC[C@H]1C(=O)N[C@@H](CO)C(=O)O (H-Y[X6]FGYPS-OH)
[1]
  Ratio: 4
Mu-type opioid receptor [2]
  Activity: 0.14
Mu-type opioid receptor [3]
  IC50: 0.00523 µM
[4]
  IC50: 0.382 µM
[5]
  Ratio IC50: 73
[6]
  Ratio IC50: 3
Mu-type opioid receptor [14]
  inhibition: 32%

## CC(=O)N(CCC[C@@H](NC(=O)[C@@H](N)Cc1ccc(O)cc1)C(=O)N[C@@H](Cc1ccccc1)C(=O)NCC(=O)N[C@@H](Cc1ccc(O)cc1)C(=O)N1CCC[C@H]1C(=O)N[C@@H](CO)C(=O)O)C(C)=O (H-Y[X8]FGYPS-OH)
Mu-type opioid receptor [2]
  Activity: 0.17
Mu-type opioid receptor [3]
  IC50: 0.00425 µM
[4]
  IC50: 0.272 µM
[5]
  Ratio IC50: 64

## N[C@@H](Cc1ccc(O)cc1)C(=O)N[C@H](CCCN(C(=O)CBr)C(=O)CBr)C(=O)N[C@@H](Cc1ccccc1)C(=O)NCC(=O)N[C@@H](Cc1ccc(O)cc1)C(=O)N1CCC[C@H]1C(=O)N[C@@H](CO)C(=O)O (H-Y[X1]FGYPS-OH)
Mu-type opioid receptor [2]
  Activity: 6.54
Mu-type opioid receptor [3]
  IC50: 0.00011 µM
[4]
  IC50: 0.342 µM
[5]
  Ratio IC50: 3110
[6]
  Ratio IC50: 3
Mu-type opioid receptor [15]
  inhibition: inactive
Mu-type opioid receptor [12]
  inhibition: Dose-dependent effect
Mu-type opioid receptor [13]
  Ratio IC50: 7

## C[C@@H](NC(=O)[C@@H](N)Cc1ccc(O)cc1)C(=O)NCC(=O)N(C)c1ccccc1
[16]
  inhibition: Dose-dependent effect
